Experimental data published in publication PMC4092037 (American journal of reproductive immunology (New York, N.Y. …, 2013).
Where two headings read alike, the source gives them in different places. Ends that are not written are not given here.

Key:
[1] = target: T1, human CMKLR1 (Homo sapiens, UniProt Q99788); assay: In vitro transwell chemotaxis assay, huCMKLR1/L1.2; type: cell-based; conditions: for chemotaxis: 4 h at 37°C, fluorescence 560/580 nm
T1 sequence (Q99788 1-373): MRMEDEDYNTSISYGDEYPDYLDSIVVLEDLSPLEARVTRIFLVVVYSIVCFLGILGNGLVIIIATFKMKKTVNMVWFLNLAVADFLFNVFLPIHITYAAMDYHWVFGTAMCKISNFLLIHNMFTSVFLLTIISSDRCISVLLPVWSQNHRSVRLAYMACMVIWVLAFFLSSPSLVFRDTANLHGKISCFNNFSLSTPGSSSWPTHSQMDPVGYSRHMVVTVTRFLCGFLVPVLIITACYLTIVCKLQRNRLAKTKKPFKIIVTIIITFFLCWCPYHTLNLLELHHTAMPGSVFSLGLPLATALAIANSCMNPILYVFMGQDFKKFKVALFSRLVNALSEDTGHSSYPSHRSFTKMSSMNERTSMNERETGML

[2] = tested on: antral follicles; assay: Progesterone production, antral follicle culture; type: cell-based, Sprague-Dawley rat; conditions: hCG 0.01 IU/mL, 6 h, vs hCG group
Summary of the method: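 Immature female rats (21–23 days) were primed with PMSG, 30 IU i.p. per rat. Follicles over 900 μm were isolated 48 h later into ice-cold saline and preincubated at 3 per well in DMEM/F12-0.1% BSA at 37°C. Treated for 6 h with test compound, alone or with hCG 0.01 IU/mL. Medium progesterone measured by 125I RIA (sensitivity 0.02 ng/mL). Mean ± S.E.M.; one-way ANOVA with SNK test.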

[3] = tested on: primary Leydig cells; assay: Testosterone production, primary Leydig cell culture; type: cell-based, Sprague-Dawley rat; conditions: 24 h; for hCG-stimulated testosterone production: hCG 0.01 IU/mL, vs hCG group
Summary of the method: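 Leydig cells came from five male rats aged 3–4 months. Decapsulated testes were digested for 15 min at 34°C in DMEM/F12-0.1% BSA with 0.5 mg/mL collagenase IA and 0.25 mg/mL soybean trypsin inhibitor. Filtered, purified on a Percoll gradient, cultured at 34°C, 5% CO2, and purity checked by 3β-HSD staining. Treated for 24 h with test compound ± hCG 0.01 IU/mL. Medium testosterone by 125I RIA; mean ± S.E.M.; ANOVA/SNK.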

[4] = tested on: CMKLR1; conditions: cited from earlier work
[5] = tested on: human granulose cell; conditions: human granulosa cells; cited from earlier work
[6] = tested on: GPR1; conditions: cited from earlier work
[7] = tested on: CCRL2; conditions: cited from earlier work
[8] = tested on: WT/HEK293 cells; assay: Internalization assay, wild-type HEK293; type: cell-based; conditions: 100 nM, 30 min at 37°C, confocal
Summary of the method: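 Cells were grown on 0.1% gelatin-coated coverslips and serum-starved for 4 h at 50–60% confluence. […] Fixed in 4% paraformaldehyde and permeabilised with 0.1% Triton X-100. Stained overnight at 4°C with rat anti-human CMKLR1 mAb, then Alexa-488 anti-rat for 2 h, with DAPI. Examined by confocal microscopy; four independent experiments.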

[9] = target: T2, human GPR1 (Homo sapiens, UniProt P46091); assay: Radioligand binding assay, huGPR1/HEK293
T2 sequence (P46091 1-355): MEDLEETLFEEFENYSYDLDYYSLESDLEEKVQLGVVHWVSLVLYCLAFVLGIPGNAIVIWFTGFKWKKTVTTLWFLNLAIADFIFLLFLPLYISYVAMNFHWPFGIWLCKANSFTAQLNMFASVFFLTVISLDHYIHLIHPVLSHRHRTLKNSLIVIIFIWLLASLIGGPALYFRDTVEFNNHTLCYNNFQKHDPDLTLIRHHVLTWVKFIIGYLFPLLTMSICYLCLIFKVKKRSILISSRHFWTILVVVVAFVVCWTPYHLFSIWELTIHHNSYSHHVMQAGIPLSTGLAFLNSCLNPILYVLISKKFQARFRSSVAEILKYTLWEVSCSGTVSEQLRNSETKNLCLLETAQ
Summary of the method: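 Competition binding on intact huGPR1/HEK293 cells, with neuronostatin as the negative-control peptide. After incubation, cells were pelleted at 1000 × g for 10 min, washed three times, and counted in a γ-spectrophotometer.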

[10] = tested on: WT/HEK293 cells; assay: cAMP assay, WT/HEK293; type: cell-based; conditions: 30 min at 37°C
Summary of the method: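 Wild-type HEK293 cells were plated at 5 × 10^5/well, cultured for 24 h and serum-starved for 4 h. Exposed for 30 min at 37°C to test compound, forskolin 10 μM, both together, or medium. Washed with cold PBS and lysed. Lysate cAMP was measured by kit and normalised to total protein (BCA); conditioned medium was also assayed. Mean ± S.E.M.; one-way ANOVA with SNK test.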

[11] = tested on: WT/L1.2 cells; assay: In vitro transwell chemotaxis assay, WT/L1.2; type: cell-based; conditions: 0.3, 1, 10, 100 nM, 4 h at 37°C
Summary of the method: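 Wild-type L1.2 cells were pretreated overnight with sodium butyrate. […] After 4 h migration at 37°C, cells in the lower chamber were stained with CellTiter Blue and read by fluorescence at 560/580 nm. Run in parallel with the CMKLR1-transfected line.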

[12] = tested on: WT/HEK293 cells; assay: C-FOS gene expression; type: cell-based; conditions: 30 nM, 30 min at 37°C, data not shown
[13] = tested on: WT/HEK293 cells; assay: Immunocytochemistry of C-FOS, WT/HEK293; type: cell-based; conditions: 100 nM, 30 min at 37°C
Summary of the method: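 Coverslips coated with 0.1% gelatin. […] Fixed in 4% paraformaldehyde for 30 min and permeabilised with 0.1% Triton X-100 for 10 min. Stained with rabbit anti-C-FOS overnight at 4°C, then Alexa-488 anti-rabbit for 1 h, with DAPI nuclear stain. Imaged by confocal microscopy.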

[14] = target: T1, human CMKLR1; assay: cAMP assay, huCMKLR1/HEK293; type: cell-based; conditions: forskolin 10 μM, 30 min at 37°C
[15] = target: T1, human CMKLR1; assay: Radioligand binding assay, huCMKLR1/HEK293
[16] = target: T1, human CMKLR1; assay: Receptor internalization assay, huCMKLR1/HEK293; type: cell-based; conditions: 100 nM, 30 min at 37°C, confocal, four independent experiments
[17] = tested on: primary Leydig cells; assay: Steroidogenic enzyme gene expression, primary Leydig cells; type: cell-based, Sprague-Dawley rat; conditions: beta-actin reference, 24 h
Summary of the method: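 Leydig cells from testes of five Sprague-Dawley males (3–4 months): collagenase IA digestion, 15 min at 34°C; 70 μm filtration; Percoll gradient (1.030–1.096 g/mL); culture at 34°C, 5% CO2; purity by 3β-HSD staining.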

[18] = tested on: antral follicles; assay: Steroidogenic enzyme gene expression, antral follicles; type: cell-based, Sprague-Dawley rat; conditions: large antral follicles, beta-actin reference, 6 h
[19] = tested on: CMKLR1; conditions: cited from earlier work; remark: listed apart in the source

Question: For “C-20: 20 amino acid chemerin-derived peptide; used without species prefix for huC-20 or mC-20 (VQRAGEDPHSFYFPGQFAFS)”, which “lowest effective dose for chemotaxis” value ([1]; of 0.3, 1, 10, 100 nM tested) is on record?
Answer: 1 nM

Question: What about the hCG-stimulated progesterone production ([2]; 1 nM) of the same molecule?
Answer: not effective

Question: What about the hCG-stimulated progesterone production ([2]; 10 nM) of the same molecule?
Answer: not effective

Question: And the hCG-stimulated testosterone production ([3]; 1 nM)?
Answer: not effective

Question: And the hCG-stimulated testosterone production ([3]; 10 nM)?
Answer: not effective

Question: Which leukocyte chemotaxis [4] does the source give for “chemerin: The active protein of 137 amino acids in human was named chemerin” here?
Answer: promotes leukocyte chemotaxis

Question: What about the receptor internalization [4] of the same molecule?
Answer: triggers receptor internalization

Question: What about the “IGF-1-induced progesterone and estradiol secretion” value [5] of the same molecule?
Answer: inhibited

Question: What about the receptor internalization [6] of the same molecule?
Answer: stimulates receptor internalization

Question: What about the internalization and chemotaxis [7] of the same molecule?
Answer: stimulates neither internalization nor chemotaxis

Question: What does the source list for AGEDPHSFYFPGQFA [huC-15]?
Answer: chemotaxis ([1]; 1 nM): no chemotactic actions; chemotaxis ([1]; 10 nM): no chemotactic actions; hCG-stimulated testosterone production ([3]; 100 nM): no such kind of suppression

Question: What does the source list for “huChemerin: Human recombinant chemerin purchased from R&D Systems”?
Answer: internalization [8]: No internalization observed; IC50 ([9]; read-out: IC50 (displacement of iodochemerin), huGPR1/HEK293 cells, about 1,000,000 per tube, 2 nM iodochemerin, 16 h at 23°C): 0.5 nM; forskolin-stimulated cAMP production ([10]; 10 nM peptide/protein + 10 μM forskolin cotreatment): no effect; chemotactic response [11]: no chemotactic response; C-FOS gene expression [12]: No such stimulation; C-FOS protein expression [13]: No such stimulation

Question: What does the source list for `C=C[C@@]1(C)CC(=O)[C@]2(O)[C@@]3(C)[C@@H](O)CCC(C)(C)[C@@H]3[C@H](O)[C@H](OC(C)=O)[C@@]2(C)O1` [forskolin, reference compound]?
Answer: increase in cAMP production [14]: more than 50 fold; increase in cAMP production ([10]; forskolin 10 μM): more than 50 fold

Question: Which IC50 [9] does the source give for VQRAGEDPHSFYFPGQFAFS [huC-20] here?
Answer: 3.5 nM

Question: And the IC50 [15]?
Answer: 1.6 nM

Question: What does the source list for LRQFLQKSLAAAT [NTS]?
Answer: chemotaxis ([1]; 1 nM): no chemotactic actions; chemotaxis ([1]; 10 nM): no chemotactic actions; CMKLR1 internalization [16]: negative control

Question: Which IC50 [9] does the source give for IAQAGEDPHGYFLPGQFAFS [mC-20] here?
Answer: 5 nM

Question: And the IC50 [15]?
Answer: 2.5 nM

B1: mChemerin: mouse recombinant chemerin purchased from R&D Systems (protein, UniProt Q9DD06 21-156, looked up)
Retinoic acid receptor …: EPELSETQRRSLQVALEEFHKHPPVQLAFQEIGVDRAEEVLFSAGTFVRLEFKLQQTNCPKKDWKKPECTIKPNGRRRKCLACIKMDPKGKILGRIVHCPILKQGPQDPQELQCIKIAQAGEDPHGYFLPGQFAFS
Question: For B1, which 17β-HSD gene expression [17] is on record?
Answer: not affected

Question: And the StAR gene expression [17]?
Answer: not affected

Question: What about the p450scc gene expression [17] of the same molecule?
Answer: not affected

Question: And the 3β-HSD gene expression ([17]; with hCG)?
Answer: suppression of 3β-HSD gene expression

Question: What about the 17β-HSD gene expression [18] of the same molecule?
Answer: not affected

Question: What about the StAR gene expression [18] of the same molecule?
Answer: not affected

Question: And the p450scc gene expression [18]?
Answer: not affected

Question: What about the 3β-HSD gene expression ([18]; with hCG) of the same molecule?
Answer: suppression of 3β-HSD gene expression

Question: What about the hCG-stimulated progesterone production ([2]; 10 nM) of the same molecule?
Answer: effective

Question: And the hCG-stimulated progesterone production ([2]; 100 nM)?
Answer: effective

Question: And the hCG-stimulated testosterone production ([3]; 1 nM)?
Answer: suppressed

Question: And the hCG-stimulated testosterone production ([3]; 10 nM)?
Answer: suppressed

Question: And the hCG-stimulated testosterone production ([3]; 100 nM)?
Answer: suppressed

Question: What about the basal testosterone production ([3]; no hCG, 1, 10, 100 nM) of the same molecule?
Answer: No effect was observed

B2: prochemerin: secreted as an inactive precursor, which is 143 amino acids long in human (protein, UniProt Q99969 21-163, looked up)
pro-form: ELTEAQRRGLQVALEEFHKHPPVQWAFQETSVESAVDTPFPAGIFVRLEFKLQQTSCRKRDWKKPECKVRPNGRKRKCLACIKLGSEDKVLGRLVHCPIETQVLREAEEHQETQCLRVQRAGEDPHSFYFPGQFAFSKALPRS
modifications: pro-form
Question: With B2 as the molecule, how does the “affinity for CMKLR1” value [19] read?
Answer: very low affinity
